Assay outcomes from PubChem.
CCR6 antag: antagonists of human CCR6 receptor; CHO-K1 CCR6 PathHunter beta-arrestin, luminescence, CCL20-stimulated; inhibition, % at 20 µM; 340,000 compounds, 0.49% hits;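 active means compounds whose inhibition of the agonist-driven luminescence signal at 20 µM reaches about 50%, limit read from the data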;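 further: cells stimulated with CCL20 at 14 nM final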
Target sequence (P51684 whole entry, looked up): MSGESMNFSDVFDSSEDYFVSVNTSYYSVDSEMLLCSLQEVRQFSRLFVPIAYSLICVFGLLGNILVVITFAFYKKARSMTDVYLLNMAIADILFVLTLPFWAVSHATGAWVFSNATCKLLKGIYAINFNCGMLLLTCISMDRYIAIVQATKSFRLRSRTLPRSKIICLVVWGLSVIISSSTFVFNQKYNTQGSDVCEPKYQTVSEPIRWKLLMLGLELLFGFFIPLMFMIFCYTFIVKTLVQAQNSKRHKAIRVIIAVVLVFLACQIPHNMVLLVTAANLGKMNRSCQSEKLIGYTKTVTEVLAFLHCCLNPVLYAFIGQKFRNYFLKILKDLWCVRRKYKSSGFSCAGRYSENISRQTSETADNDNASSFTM
APJ ag: activates the human apelin receptor APJ | AID 2520 | P35414 | activation, % at 20 µM | 330,000 compounds, 0.11% hits | CHO-K1 APJ PathHunter beta-arrestin, luminescence; 0% DMSO wells, 100% apelin;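 active means activation more than six SD over the plate average, tested at 20 µM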
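Assay system: CHO-K1 APJ beta-arrestin complementation cell line / Compound: single test compound dose, 20 µM final, 1% DMSO / Times: overnight seeding, 90 min compound at 25 °C, 1 h detection / Technique: beta-gal luminescence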
APJ antagonist: blocks the human apelin receptor APJ. P35414. CHO-K1 APJ beta-arrestin complementation, luminescence. inhibition, % at 20 µM. 330,000 compounds, 0.32% hits. AID 2521;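 active means inhibition above about 40% at 20 µM, limit read from the data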;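 further: cells challenged with 10 nM apelin-13 agonist together with compound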
CXCR6 block: CXCR6 (human) receptor inhibition; CHO-K1 PathHunter CXCR6 beta-arrestin, luminescence; O00574; inhibition, % at 20 µM; 360,000 compounds, 0.36% hits; in the data active means inhibition above about 34%, passing the limit was not always enough;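 further: antagonist mode with CXCL16 agonist at 10 nM final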
EBI2 block: antagonists of human EBI2 receptor; P32249; EBI2 beta-arrestin recruitment, luminescence, 7a,25-OHC stimulated; inhibition, % at 5 µM; 360,000 compounds, 0.81% hits; AID 651636; in the data active means inhibition above about 38%;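 further: enzyme fragment complementation signal reports receptor beta-arrestin coupling in cells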
A number is an active result; n = inactive; x = not tested or not shown. Hits are enriched below; roughly 1.5% of the tested compounds scored in any of these assays.

SMILES	CCR6 antag	APJ ag	APJ antagonist	CXCR6 block	EBI2 block
COc1cccc(C2CC(OCCF)=CC(=O)O2)c1 (stereo not given)	x	x	x	x	n
CC(C)C[C@H]1C(=O)N2CCC[C@H]2[C@]2(O)O[C@](NC(=O)[C@@H]3C=C4c5cccc6[nH]c(Br)c(c56)CC4N(C)C3)(C(C)C)C(=O)N12 (stereo not given in full)	n	n	n	n	89
O=C(Cc1ccc(Cl)cc1)NN1C(=O)c2ccccc2C1=O	n	n	n	n	n
Cc1cccc(N2CCN(C(=O)c3cc4c(=O)n(C)c5ccccc5c4n3C)CC2)c1C	n	n	n	n	n
Cc1ccc(S(=O)(=O)/N=C(/Nc2ccc([N+](=O)[O-])cc2[N+](=O)[O-])c2ccccc2)cc1	n	n	n	n	n
CCc1ccc2nc(SCC(=O)N3CC(=O)Nc4ccccc43)c(C#N)cc2c1	n	n	n	n	49
O=C(CSc1ccc2nc(-c3ccccc3)cn2n1)NCC1CCCO1 (stereo not given)	n	n	n	n	n
C#CCOCCOCCOCCNc1nc(N2CCN(C(=O)CCCCCCCCCCNC(=O)[C@H]([C@@H](C)CC)n3cc(CCCCN=C(N)N)nn3)CC2)nc(N2CCN(C(=O)CCCCCCCCCCNC(=O)[C@H]([C@@H](C)CC)n3cc(CCCCN=C(N)N)nn3)CC2)n1	x	70.8	n	x	x
CCOC(=O)C1CCCN(C(=O)c2cc3cc(F)ccc3[nH]2)C1 (stereo not given)	n	n	n	n	n
CN(C(=S)NC(=O)C1CCCC1)c1ccccc1	x	x	x	n	n
C=CCSc1nc2ccccc2n1C(=O)/C=C/c1ccc(OC)c(OC)c1	n	x	x	n	46
COC(=O)C1CC2=C(CCC2=O)N(c2ccccc2)C1=O (stereo not given)	n	x	x	n	n
COc1cc(C)ccc1S(=O)(=O)NC(=O)C1(C)CCN1C(=O)c1ccc(C2CCCCC2)cc1 (stereo not given)	x	x	x	n	n
Cc1nc2c(OCc3ccc(C#N)cc3)cccn2c1N(C)C(=O)CCC1CCCC1	x	x	x	n	n
COc1c2ccccc2nn1C(C)C	x	x	x	n	n
COc1ccc2[nH]c3c4c(ccc3c2c1)C(=O)C=CC4=O	61	n	n	n	n
Nc1c(S(=O)(=O)c2cccs2)c2nc3ccccc3nc2n1/N=C/c1cccc(O)c1	n	n	n	n	57.9
C=CCN1C=C/C(=C\C=C(C#N)C#N)c2ccccc21	73.6	n	70.1	45.5	n
COCCN(C(=O)c1csnn1)C(C(=O)NC1CCCC1)c1ccc(C)cc1 (stereo not given)	n	n	n	n	n
CC(=O)Nc1cccc(C(=O)/C=C/c2ccc(N(C)C)cc2)c1	n	n	n	n	43
Nc1[nH]c(C(=O)c2ccccc2)c(-c2c(F)cccc2F)c1C(=O)c1ccc(Cl)c(Cl)c1	x	x	x	n	n
Cc1[nH]n(-c2ccccc2)c(=O)c1C(C[N+](=O)[O-])c1ccc(Br)cc1 (stereo not given)	n	n	n	45	n
O=C(NC(=S)N(CCCCO)C1CCCCC1)c1sc2ccccc2c1Cl	66.7	n	n	n	n
COc1ccc(/C=N/OCC(=O)NC(c2ccccc2)c2ccccc2)c(OC)c1	n	n	n	n	n
CCN(CC)c1ccc2c(c1)oc(=O)c1c(Cl)cc(=O)oc12	n	n	n	60.2	61.7
SMILES	CCR6 antag	APJ ag	APJ antagonist	CXCR6 block	EBI2 block
CC1(C(=O)NS(=O)(=O)C2CC2)CCCN(C(=O)c2cccc(Cl)c2)C1 (stereo not given)	x	x	x	n	n
C/C(=N\NC(=S)NCc1ccccc1)c1ccc(C(C)(C)C)cc1	62	n	n	n	n
CCOc1ccc(N=C/C=C/c2ccccc2)c(O)c1	52	n	n	n	n
Cc1ccc(Nc2c(-c3ccccn3)nc3cc(C)ccn23)cc1	56.5	n	n	40.1	n
C=C1C(=O)O[C@H]2C[C@H]1[C@@H](OC(C)=O)C/C(C)=C/CC/C(C)=C\CC[C@]2(C)O	n	x	x	n	52
O=C1c2ccccc2C(=O)N1CCC#C/C=C1\c2ccccc2C(=O)N1c1ccccc1	x	x	x	n	n
Clc1cccc(CN2CCc3c([nH]c4ccccc34)C2)c1	n	n	n	n	n
C[C@@H](NS(=O)(=O)c1cc(Cl)ccc1F)[C@H](O)c1ccccc1	n	x	x	n	n
CCc1ccccc1N1CC(C(=O)Nc2cc(S(=O)(=O)N3CCCC3)ccc2Cl)CC1=O (stereo not given)	n	n	n	n	n
S=C(Nc1ccccc1)Nc1cc(Cl)ccc1Oc1ccccc1	92.8	n	n	n	n
C[C@@H]1CCCCO[C@H](CN(C)C(=O)Nc2ccc3c(c2)OCO3)[C@H](C)CN([C@@H](C)CO)C(=O)c2cc(NS(=O)(=O)c3ccc(Cl)cc3)ccc2O1	x	x	x	n	n
O=C(NC(=S)Nc1cc(Cl)ccc1O)c1cccc(Br)c1	59.1	n	n	n	n
COC(=O)C1(C(=O)OC)C2CCCCC2N(S(=O)(=O)c2ccc(C)cc2)[C@@H]1CC(C)=O (stereo not given in full)	x	x	x	x	n
COc1ccccc1N1C(=O)C2CC(C)=C(C)CC2C1=O (stereo not given)	n	n	n	n	n
CCOC(=O)N(C)c1c(CC)nc2c(OCc3ccccc3OC)cccn12	x	x	x	n	n
COc1ccccc1Cc1c(-c2ccco2)nc2cc(C)c(Br)c(C)n12	x	x	x	n	n
O=C1C2C3C=CC(CO)(O3)C2C(=O)N1c1ccccc1-c1ccccc1 (stereo not given)	101.5	n	n	57.0	n
CCC(C)C1=CC(=Nc2c(C)n(C)n(-c3ccccc3)c2=O)C=C(C(C)CC)C1=O (stereo not given)	51	n	n	n	n
Cc1cc(N2C(=O)C=CC2=O)c([N+](=O)[O-])cc1C	x	n	n	85.1	n
CCN(CC)C(=O)C1=C(C)N(Cc2ccc(C(C)(C)C)cc2)C(=O)C(CC(=O)NCC2CCCCC2)C1 (stereo not given)	x	x	x	n	n
Oc1csc(Cc2nc(-c3ccc4ccccc4c3)cs2)n1	56.3	n	n	n	n
CC(C)C[C@H]1C(=O)N2CCC[C@H]2[C@]2(O)O[C@](NC(=O)C3C=C4c5cccc6[nH]c(Br)c(c56)C[C@H]4N(C)C3)(C(C)C)C(=O)N12 (stereo not given in full)	n	n	n	n	90
C=C1C(=O)C=C2CN(C(=O)c3ccccc3)[C@@](Cc3ccc(F)cc3)(C(=O)OC)[C@@H]12	100	n	n	88	76
CC(=O)Nc1ccc(C(=O)N2CCCCC2c2cc(C(=O)N3CCOCC3)no2)cc1 (stereo not given)	x	x	x	n	n
Cc1cc(N(C)/N=C/c2ccccc2O)nc(-c2ccccc2O)n1	56.0	n	n	42.0	n
O=C(O)CCCN1C(=O)/C(=C/c2ccc(-c3nc4ccccc4s3)o2)SC1=S	n	n	n	n	53
O=C(N/N=C/c1cc([N+](=O)[O-])ccc1O)C1CCCCC1	n	n	n	n	76
CCCS(=O)(=O)NC(=O)C1(C)CCCN(C(=O)C2(c3ccc(Cl)cc3)CCCC2)C1 (stereo not given)	x	x	x	n	n
C[C@@H](CO)NC(=O)c1[nH]cnc1C(=O)Nc1cccc(Cl)c1	x	x	x	n	n
